Data published in ChEMBL document CHEMBL4251693, “Indolylmaleimide Derivative IM-17 Shows Cardioprotective Effects in Ischemia-Reperfusion Injury” (ACS Med Chem Lett, 2018).
Calls of active or inactive are those of the source. The rule behind the calls is not given here. Peptide text beside a SMILES is read from it. * marks the point of attachment. Cbz = O=C(OCc1ccccc1)*

Assays:
HL-60 [1] = test: Cytoprotective activity against H2O2-induced necrosis in human HL60 cells incubated for 1 hr followed by H2O2 stimulation by LDH release assay; type: functional, cell-based; conditions: HL-60, 1 h
In short: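 Necrosis of HL-60 cells induced by H2O2 and quantified as lactate dehydrogenase release from the cytosol; IC50 derived.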

HL-60 [2] = test: Cytoprotective activity against H2O2-induced necrosis in human HL60 cells assessed as increase in cell viability at 1 to 5 mM incubated for 1 hr followed by H2O2 stimulation measured after 3 hrs by Alamar blue assay; type: functional, cell-based
In short: (§1)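 HL-60 cells treated with H2O2 (100 μM, 3 h) with or without various cell death inhibitors (cyclophilin D, PARP-1, necroptosis, autophagy). Viability read by AlamarBlue.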

Jurkat [3] = test: Cytoprotective activity against FasL-induced necroptosis in human Jurkat cells assessed as increase in cell viability at 30 uM incubated for 1 hr followed by FasL stimulation measured after 20 hrs by Alamar blue assay; type: functional, cell-based
In short: (§2)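 Jurkat necroptosis induced with FasL (100 ng/mL, 20 h) together with Z-VAD (100 μM) or cycloheximide (5 μM). Test agents were run at 10 μM alongside a necroptosis inhibitor at 30 μM. Viability read by AlamarBlue; morphology examined by phase-contrast imaging.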

Jurkat [4] = test: Cytoprotective activity against CHX-induced necroptosis in human Jurkat cells assessed as increase in cell viability at 30 uM incubated for 1 hr followed by CHX stimulation by Alamar blue assay; type: functional, cell-based; in short: as §2
Jurkat [5] = test: Cytoprotective activity against Z-VAD-induced necroptosis in human Jurkat cells assessed as increase in cell viability at 30 uM incubated for 1 hr followed by Z-VAD stimulation by Alamar blue assay; type: functional, cell-based; in short: as §2
Jurkat [6] = test: Cytoprotective activity against FasL-induced necroptosis in human Jurkat cells assessed as increase in cell viability at 30 uM incubated for 1 hr followed by FasL stimulation measured after 20 hrs by phase contrast microscopy; type: functional, cell-based; in short: as §2
Jurkat [7] = test: Cytoprotective activity against CHX-induced necroptosis in human Jurkat cells assessed as increase in cell viability at 30 uM incubated for 1 hr followed by CHX stimulation by phase contrast microscopy; type: functional, cell-based; in short: as §2
Jurkat [8] = test: Cytoprotective activity against Z-VAD-induced necroptosis in human Jurkat cells assessed as increase in cell viability at 30 uM incubated for 1 hr followed by Z-VAD stimulation by phase contrast microscopy; type: functional, cell-based; in short: as §2
HL-60 [9] = test: Cytoprotective activity against H2O2-induced necrosis in human HL60 cells assessed as increase in cell viability at 1 to 10 uM incubated for 1 hr followed by H2O2 stimulation measured after 3 hrs by Alamar blue assay; type: functional, cell-based; in short: as §1
HL-60 [10] = test: Cytoprotective activity against H2O2-induced necrosis in human HL60 cells assessed as increase in cell viability at 10 to 100 uM incubated for 1 hr followed by H2O2 stimulation measured after 3 hrs by Alamar blue assay; type: functional, cell-based; in short: as §1
Rattus norvegicus [11] = test: Cardioprotective activity against Sprague-Dawley rat ischemia reperfusion-induced arrhythmia model assessed as ventricular fibrillation time at 1 mg/kg, iv administered 5 mins before ischemia (reference value: 95.3 +/- 13 sec); type: functional
Rattus norvegicus [12] = test: Toxicity in Sprague-Dawley rat ischemia reperfusion-induced arrhythmia model assessed as mortality at 1 mg/kg, iv administered 5 mins before ischemia (reference value: 60%); type: organism-based; conditions: in vivo
Rattus norvegicus [13] = test: Cardioprotective activity against Sprague-Dawley rat ischemia reperfusion-induced arrhythmia model assessed as ventricular fibrillation time at 3 mg/kg, iv administered 5 mins before ischemia (reference value: 95.3 +/- 13 sec); type: functional
Rattus norvegicus [14] = test: Cardioprotective activity against Sprague-Dawley rat ischemia reperfusion-induced arrhythmia model assessed as ventricular fibrillation time at 3 mg/kg, iv administered 1 min before reperfusion (reference value: 96.3 +/- 24.1 sec); type: functional
Rattus norvegicus [15] = test: Toxicity in Sprague-Dawley rat ischemia reperfusion-induced arrhythmia model assessed as mortality at 3 mg/kg, iv administered 5 mins before ischemia (reference value: 60%); type: organism-based; conditions: in vivo
Rattus norvegicus [16] = test: Toxicity in Sprague-Dawley rat ischemia reperfusion-induced arrhythmia model assessed as mortality at 3 mg/kg, iv administered 1 min before reperfusion (reference value: 75%); type: organism-based; conditions: in vivo
HL-60 [17] = test: Cytoprotective activity against TBHP-induced necrosis in human HL60 cells assessed as increase in cell viability at 100 uM incubated for 1 hr followed by TBHP stimulation measured after 3 hrs by Alamar blue assay; type: functional, cell-based
HL-60 [18] = test: Cytoprotective activity against H2O2-induced necrosis in human HL60 cells assessed as increase in cell viability at 100 uM incubated for 1 hr followed by H2O2 stimulation measured after 3 hrs by Alamar blue assay; type: functional, cell-based
In short: (§3)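 HL-60 cells given a death inducer with or without test agent (10 μM) or Z-VAD (100 μM). Inducers were actinomycin D 1 μM for 6 h, camptothecin 1 μM for 6 h, etoposide 100 μM for 4 h, FasL 100 ng/mL for 18 h, H2O2 100 μM for 3 h, and TBHP 30 μM for 3 h. Viability read by AlamarBlue.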

HL-60 [19] = test: Cytoprotective activity against actinomycin D-induced apoptosis in human HL60 cells assessed as increase in cell viability at 100 uM incubated for 1 hr followed by actinomycin D stimulation measured after 6 hrs by Alamar blue assay; type: functional, cell-based; in short: as §3
HL-60 [20] = test: Cytoprotective activity against camptothecin-induced apoptosis in human HL60 cells assessed as increase in cell viability at 100 uM incubated for 1 hr followed by camptothecin stimulation measured after 6 hrs by Alamar blue assay; type: functional, cell-based; in short: as §3
HL-60 [21] = test: Cytoprotective activity against etoposide-induced apoptosis in human HL60 cells assessed as increase in cell viability at 100 uM incubated for 1 hr followed by etoposide stimulation measured after 4 hrs by Alamar blue assay; type: functional, cell-based; in short: as §3
HL-60 [22] = test: Cytoprotective activity against Fas ligand-induced apoptosis in human HL60 cells assessed as increase in cell viability at 100 uM incubated for 1 hr followed by Fas ligand stimulation measured after 18 hrs by Alamar blue assay; type: functional, cell-based; in short: as §3
HL-60 [23] = test: Cytoprotective activity against H2O2-induced apoptosis in human HL60 cells assessed as increase in cell viability at 100 uM incubated for 1 hr followed by H2O2 stimulation measured after 4 hrs by Alamar blue assay; type: functional, cell-based
In short: (§4)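 HL-60 cells exposed to low-level H2O2 (30 μM, 4 h) with or without test agent (10 μM) or Z-VAD (100 μM). Viability read by AlamarBlue; morphology by phase-contrast imaging.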

HL-60 [24] = test: Cytoprotective activity against H2O2-induced apoptosis in human HL60 cells assessed as increase in cell viability at 100 uM incubated for 1 hr followed by H2O2 stimulation measured after 4 hrs by phase contrast microscopy; type: functional, cell-based; in short: as §4
Jurkat [25] = test: Cytoprotective activity against FasL-induced apoptosis in human Jurkat cells assessed as increase in cell viability at 100 uM incubated for 1 hr followed by FasL stimulation measured after 18 hrs by Alamar blue assay; type: functional, cell-based
In short: (§5)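 Jurkat cells exposed to FasL (100 ng/mL, 18 h) with or without test agent (10 μM) or Z-VAD (100 μM). Viability measured by AlamarBlue and morphology by phase-contrast imaging.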

Jurkat [26] = test: Cytoprotective activity against FasL-induced apoptosis in human Jurkat cells assessed as increase in cell viability at 100 uM incubated for 1 hr followed by FasL stimulation measured after 18 hrs by phase contrast microscopy; type: functional, cell-based; in short: as §5
[27] = Stability in rat liver S9 fraction at 5 uM after 30 mins by HPLC method; type: ADME, subcellular; conditions: s9, 0.5 h
H9c2 [28] = test: Cytoprotective activity against TBHP-induced necrosis in rat H9c2 cells incubated for 4 hrs by LDH release assay; type: functional, cell-based; conditions: H9c2, 4 h
In short: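 Rat cardiomyoblast H9c2 cells treated with TBHP (300 μM) with or without test compound; necrotic cell death quantified by LDH release assay.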

H9c2 [29] = test: Cytotoxicity against rat H9c2 cells at 30 uM; type: cell-based; conditions: h9c2, 30 µM
Heart [30] = test: Cardioprotective activity against Langendorff isolated Sprague-Dawley rat heart ischemia-reperfusion injury model assessed as improvement in LVDP at 3 uM administered for 10 mins as infusion followed by 30 mins of global ischemia and 60 mins of reperfusion; type: functional, tissue-based
In short: (§6)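 Isolated rat hearts perfused in Langendorff mode with Krebs-Henseleit buffer. Compound (HCl salt) added to the perfusate for 10 min before no-flow global ischemia of 30 min, then 60 min reperfusion with flow restored. Left ventricular developed pressure recovery taken as heart function; creatine kinase released from myocardium taken as membrane integrity marker.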

Heart [31] = test: Cardioprotective activity against Langendorff isolated Sprague-Dawley rat heart ischemia-reperfusion injury model assessed as suppression of creatine kinase release at 3 uM administered for 10 mins as infusion followed by 30 mins of global ischemia and 60 mins of reperfusion; type: functional, tissue-based; in short: as §6
Heart [32] = test: Cardioprotective activity against Langendorff isolated Sprague-Dawley rat heart ischemia-reperfusion injury model assessed as improvement in LVDP at 0.3 uM administered for 10 mins as infusion followed by 30 mins of global ischemia and 60 mins of reperfusion; type: functional, tissue-based; in short: as §6
Heart [33] = test: Cardioprotective activity against Langendorff isolated Sprague-Dawley rat heart ischemia-reperfusion injury model assessed as suppression of creatine kinase release at 0.3 uM administered for 10 mins as infusion followed by 30 mins of global ischemia and 60 mins of reperfusion; type: functional, tissue-based; in short: as §6

Structure (SMILES): CCCCCCNC1=C(c2cn(C)c3ccccc23)C(=O)N(C)C1=O
- IC50 (HL-60 [1]): 0.38 µM

Structure (SMILES): CNC1=C(c2cn(C)c3ccccc23)C(=O)N(C)C1=O
- IC50 (HL-60 [1]): 0.91 µM

Structure (SMILES): CN1C(=O)C(NCCCCO)=C(c2cn(C)c3ccccc23)C1=O
- IC50 (HL-60 [1]): 1.1 µM

Structure (SMILES): CN1C(=O)C(NCCCO)=C(c2cn(C)c3ccccc23)C1=O
- IC50 (HL-60 [1]): 1.9 µM

Structure (SMILES): Cn1cnc(N)c2ncnc1-2
- Activity (HL-60 [2]): inactive

Structure (SMILES): CN1C(=O)C(NCCCN)=C(c2cn(C)c3ccccc23)C1=O
- IC50 (HL-60 [1]): 1.3 µM

Structure (SMILES): CN1C(=O)C(Cc2c[nH]c3ccccc23)NC1=S (configuration not stated)
- Activity (Jurkat [3]): Active
- Activity (Jurkat [4]): Active
- Activity (Jurkat [5]): Active
- Activity (Jurkat [6]): Active
- Activity (Jurkat [7]): Active
- Activity (Jurkat [8]): Active
- Activity (HL-60 [9]): inactive

Structure (SMILES): O=C1NCCc2c(OCCCCN3CCCCC3)cccc21
- Activity (HL-60 [10]): inactive

Structure (SMILES): CN1C(=O)C(NCCN)=C(c2cn(C)c3ccccc23)C1=O.Cl
- Time (Rattus norvegicus [11]): 38.2 s
- mortality (Rattus norvegicus [12]): 20%
- Time (Rattus norvegicus [13]): 0 s
- Time (Rattus norvegicus [14]): 57 s
- mortality (Rattus norvegicus [15]): 0%
- mortality (Rattus norvegicus [16]): 20%

Structure (SMILES): CCCCNC1=C(c2cn(C)c3ccccc23)C(=O)N(C)C1=O
- IC50 (HL-60 [1]): 0.42 µM

Structure (SMILES): COC(=O)C[C@H](NC(=O)[C@H](C)NC(=O)[C@@H](NC(=O)OCc1ccccc1)C(C)C)C(=O)O (Cbz-Val-Ala-Asp(OMe)-OH)
- Activity (HL-60 [17]): inactive
- Activity (HL-60 [18]): inactive
- Activity (HL-60 [19]): Active
- Activity (HL-60 [20]): Active
- Activity (HL-60 [21]): Active
- Activity (HL-60 [22]): Active
- Activity (HL-60 [23]): Active
- Activity (HL-60 [24]): Active
- Activity (Jurkat [25]): Active
- Activity (Jurkat [26]): Active

Structure (SMILES): CN1C(=O)C(NCCN)=C(c2cn(C)c3ccccc23)C1=O [listing 1 of 2 here]
- IC50 (HL-60 [1]): 1 µM
- Stability [27]: Stable
- IC50 (H9c2 [28]): 4.9 µM
- Activity (H9c2 [29]): Non-Toxic

Structure (SMILES): CN1C(=O)C(NCCO)=C(c2cn(C)c3ccccc23)C1=O
- IC50 (HL-60 [1]): 1.3 µM

Structure (SMILES): CN1C(=O)C(NCCN)=C(c2cn(C)c3ccccc23)C1=O [listing 2 of 2 here]
- Activity (Heart [30]): Active
- Activity (Heart [31]): Active

Structure (SMILES): CN1C(=O)C(c2c[nH]c3ccccc23)=C(c2cn(CCCN)c3ccccc23)C1=O
- IC50 (H9c2 [28]): 3 µM
- Activity (H9c2 [29]): Toxic

Structure (SMILES): CN1C(=O)C(NCCCCN)=C(c2cn(C)c3ccccc23)C1=O
- IC50 (HL-60 [1]): 1.3 µM

Structure (SMILES): CCCNC1=C(c2cn(C)c3ccccc23)C(=O)N(C)C1=O
- IC50 (HL-60 [1]): 0.44 µM
- Stability [27]: Unstable
- IC50 (H9c2 [28]): 4.4 µM
- Activity (H9c2 [29]): Non-Toxic
- Activity (Heart [32]): Active
- Activity (Heart [33]): Active
